ChEMBL document CHEMBL1146117, “Inhibitors of human mitotic kinesin Eg5: characterization of the 4-phenyl-tetrahydroisoquinoline lead series” (Bioorg Med Chem Lett, 2006)
Each block holds one molecule with its values, some of them ahead of it.

Assays:
[1] = molecular target: T1, Kinesin-like protein KIF11 (Homo sapiens, UniProt P52732); assay: Inhibition of Eg5 by ATPase assay; assay type: functional
T1 sequence (P52732 whole entry): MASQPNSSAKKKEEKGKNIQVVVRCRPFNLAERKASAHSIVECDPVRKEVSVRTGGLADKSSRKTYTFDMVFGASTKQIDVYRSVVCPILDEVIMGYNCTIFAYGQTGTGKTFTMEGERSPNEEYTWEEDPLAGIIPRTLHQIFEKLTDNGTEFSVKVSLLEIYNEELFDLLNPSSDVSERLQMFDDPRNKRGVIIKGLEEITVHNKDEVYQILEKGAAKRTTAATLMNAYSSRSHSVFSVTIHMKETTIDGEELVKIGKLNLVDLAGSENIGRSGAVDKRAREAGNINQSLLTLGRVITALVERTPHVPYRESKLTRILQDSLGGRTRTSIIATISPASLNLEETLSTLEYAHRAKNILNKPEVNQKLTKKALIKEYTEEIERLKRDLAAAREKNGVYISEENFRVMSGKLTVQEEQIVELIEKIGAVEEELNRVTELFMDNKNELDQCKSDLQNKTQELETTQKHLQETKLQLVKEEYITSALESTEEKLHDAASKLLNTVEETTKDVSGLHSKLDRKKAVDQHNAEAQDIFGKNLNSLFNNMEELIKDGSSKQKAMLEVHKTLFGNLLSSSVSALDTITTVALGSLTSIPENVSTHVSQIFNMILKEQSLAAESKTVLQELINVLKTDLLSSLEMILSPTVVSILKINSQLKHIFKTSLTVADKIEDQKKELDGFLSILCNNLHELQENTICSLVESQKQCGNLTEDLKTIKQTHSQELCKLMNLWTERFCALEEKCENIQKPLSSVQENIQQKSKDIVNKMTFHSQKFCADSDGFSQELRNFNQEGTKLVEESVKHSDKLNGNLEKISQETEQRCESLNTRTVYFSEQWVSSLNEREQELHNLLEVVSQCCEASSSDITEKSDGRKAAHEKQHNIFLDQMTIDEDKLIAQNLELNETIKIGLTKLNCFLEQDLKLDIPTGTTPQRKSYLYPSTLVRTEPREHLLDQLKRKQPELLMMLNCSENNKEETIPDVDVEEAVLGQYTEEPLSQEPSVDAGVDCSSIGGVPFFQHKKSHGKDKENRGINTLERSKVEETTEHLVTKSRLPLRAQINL
Outline: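 Eg5 motor-domain protein ATPase activity read with a Kinase-Glo luminescent ATP kit. IC50 taken from dose–response curves of triplicate data points. Values are means ± SD of three independent experiments.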

A2780 [2] = assay: Antiproliferative activity against human A2780 cells; assay type: functional, cell-based
Outline: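 A2780 ovarian carcinoma cells were exposed to compound for 72 h. IC50 derived from dose–response curves of triplicate data points, reported as the mean ± SD of three independent experiments.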

MDA-MB-468 = assay: Antiproliferative activity against human MDA-MB-468 cells; assay type: functional, cell-based
Outline: (§1)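 Each tumour cell line in the panel was exposed to compound for 72 h, and IC50 was determined after that exposure.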

A2780 [3] = assay: Mitotic index in A2780 cells at M phase at 0.328 uM; assay type: functional, Homo sapiens
Outline: (§2)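 A2780 cells were treated for 17 h at 0.257 or 0.328 µM, with nocodazole 0.1 µM as positive control and DMSO 0.08% as negative control. Cell-cycle profile (% G1, S, G2+M) and mitotic index (% cells in M phase) were quantified by flow cytometry.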

A2780 [4] = assay: Cell cycle arrest in A2780 cells by accumulation at G1 phase at 0.328 uM; assay type: functional, Homo sapiens; outline: as §2
A2780 [5] = assay: Cell cycle arrest in A2780 cells by accumulation at S phase at 0.257 uM; assay type: functional, Homo sapiens; outline: as §2
A2780 [6] = assay: Antiproliferative activity against human A2780-TAXR cells; assay type: functional, cell-based; outline: as §1
A2780 [7] = assay: Cell cycle arrest in A2780 cells by accumulation at G2/M phase at 0.328 uM; assay type: functional, Homo sapiens; outline: as §2
P388 = assay: Antiproliferative activity against mouse P388 cells; assay type: functional, cell-based; outline: as §1
A2780 [8] = assay: Cell cycle arrest in A2780 cells by accumulation at S phase at 0.328 uM; assay type: functional, Homo sapiens; outline: as §2
M109 = assay: Antiproliferative activity against mouse M109 cells; assay type: functional, cell-based; outline: as §1
CCRF-CEM = assay: Antiproliferative activity against human CCRF-CEM cells; assay type: functional, cell-based; outline: as §1
NCI-H446 = assay: Antiproliferative activity against human NCI-H446 cells; assay type: functional, cell-based; outline: as §1
A2780 [9] = assay: Cell cycle arrest in A2780 cells by accumulation at G2/M phase at 0.257 uM; assay type: functional, Homo sapiens; outline: as §2
PC-3 = assay: Antiproliferative activity against human PC3 cells; assay type: functional, cell-based; outline: as §1
LNCaP = assay: Antiproliferative activity against human LNCaP cells; assay type: functional, cell-based; outline: as §1
MDA-MB-231 = assay: Antiproliferative activity against human MDA-MB-231 cells; assay type: functional, cell-based; outline: as §1
HCT-116 = assay: Antiproliferative activity against human HCT116 cells; assay type: functional, cell-based; outline: as §1
A2780 [10] = assay: Cell cycle arrest in A2780 cells by accumulation at G1 phase at 0.257 uM; assay type: functional, Homo sapiens; outline: as §2
SW-620 = assay: Antiproliferative activity against human SW620 cells; assay type: functional, cell-based; outline: as §1
SHP77 = assay: Antiproliferative activity against human SHP77 cells; assay type: functional, cell-based; outline: as §1
A2780 [11] = assay: Mitotic index in A2780 cells at M phase at 0.257 uM; assay type: functional, Homo sapiens; outline: as §2
A2780 [12] = assay: Antiproliferative activity against human A2780S cells; assay type: functional, cell-based; outline: as §1
DU-145 = assay: Antiproliferative activity against human Du145 cells; assay type: functional, cell-based; outline: as §1

SMILES: Cc1ccc2c(c1C)CN(C(=O)N1CCOCC1)CC2c1ccccc1 (stereo not given)
IC50 [1]: 22.3 µM

SMILES: Cc1ccc2c(c1C)CN(C(C)C)CC2c1ccccc1 (stereo not given)
IC50 (A2780 [2]): 6.28 µM
IC50 [1]: 11 µM

SMILES: CN(C)C(=O)N1Cc2c(Cl)cccc2C(c2cccc(O)c2)C1 (stereo not given)
IC50 [1]: > 25 µM

SMILES: Cc1ccc2c(c1C)CN(C(=O)N(C)C)CC2c1cccc(C(F)(F)F)c1 (stereo not given)
IC50 [1]: 13.2 µM

SMILES: COc1ccc2c(c1)CN(C(=O)N(C)C)CC2c1cccc(O)c1 (stereo not given)
IC50 (A2780 [2]): 0.402 µM
IC50 [1]: 0.617 µM

SMILES: Cc1ccc2c(c1C)CN(C(=O)N(C)C)C[C@@H]2c1cccc(O)c1
IC50 (MDA-MB-468): 0.35 µM
Activity (A2780 [3]): 52.2%
Activity (A2780 [4]): 3.1%
Activity (A2780 [5]): 11.8%
IC50 (A2780 [6]): 0.215 µM
Activity (A2780 [7]): 84%
IC50 (P388): 0.46 µM
Activity (A2780 [8]): 5.9%
IC50 (M109): 0.259 µM
IC50 (A2780 [2]): 0.234 µM
IC50 (CCRF-CEM): 0.282 µM
IC50 (NCI-H446): 0.36 µM
Activity (A2780 [9]): 73.2%
IC50 (PC-3): 0.223 µM
IC50 (LNCaP): 0.807 µM
IC50 (MDA-MB-231): 0.48 µM
IC50 (HCT-116): 0.259 µM
Activity (A2780 [10]): 9.1%
IC50 (SW-620): 0.466 µM
IC50 (SHP77): 0.261 µM
Activity (A2780 [11]): 39.3%
IC50 (A2780 [12]): 0.267 µM
IC50 (DU-145): 0.484 µM

SMILES: CN(C)C(=O)N1Cc2cc(Cl)ccc2C(c2cccc(O)c2)C1 (stereo not given)
IC50 (A2780 [2]): 1.19 µM
IC50 [1]: 2.49 µM

SMILES: CN(C)C(=O)N1Cc2c(Br)cccc2C(c2cccc(O)c2)C1 (stereo not given)
IC50 [1]: > 25 µM

SMILES: COc1ccc2c(c1OC)CN(C(=O)N(C)C)CC2c1cccc(O)c1 (stereo not given)
IC50 (A2780 [2]): 2.92 µM
IC50 [1]: 12.8 µM

SMILES: CN(C)C(=O)N1Cc2cc(F)ccc2C(c2cccc(O)c2)C1 (stereo not given)
IC50 [1]: > 25 µM

SMILES: Cc1ccc2c(c1C)CN(C(=O)N(C)CCCN(C)C)CC2c1ccccc1 (stereo not given)
IC50 (A2780 [2]): 1.21 µM
IC50 [1]: 5.44 µM

SMILES: Cc1ccc2c(c1C)CN(C(=O)N(C)C)CC2c1cccc(Cl)c1 (stereo not given)
IC50 (A2780 [2]): 3.02 µM
IC50 [1]: 3.48 µM

SMILES: Cc1ccc2c(c1C)CN(C)CC2c1ccccc1 (stereo not given)
IC50 (A2780 [2]): 7.3 µM
IC50 [1]: 18.4 µM

Continued, values first:

IC50 [1]: > 25 µM
SMILES: CNC(=O)N1Cc2c(ccc(C)c2C)C(c2ccccc2)C1 (stereo not given)

IC50 [1]: 17.9 µM
SMILES: CC(=O)N1Cc2c(ccc(C)c2C)C(c2ccccc2)C1 (stereo not given)

IC50 (A2780 [2]): 7.77 µM
IC50 [1]: 16.4 µM
SMILES: Cc1ccc2c(c1C)CN(C(=O)c1ccccc1)CC2c1ccccc1 (stereo not given)

IC50 [1]: 14.4 µM
SMILES: COC(=O)N1Cc2c(ccc(C)c2C)C(c2ccccc2)C1 (stereo not given)

IC50 (A2780 [2]): 1.86 µM
IC50 [1]: 5.36 µM
SMILES: Cc1ccc2c(c1C)CN(CCCCN(C)C)CC2c1ccccc1 (stereo not given)

IC50 [1]: > 25 µM
SMILES: Cc1ccc2c(c1C)CN(CCc1ccccc1)CC2c1ccccc1 (stereo not given)

IC50 (A2780 [2]): 2.37 µM
IC50 [1]: 4.65 µM
SMILES: Cc1ccc2c(c1C)CN(CCCCN)CC2c1ccccc1 (stereo not given)

IC50 [1]: > 25 µM
SMILES: Cc1ccc2c(c1C)CN(CCn1cccc1)CC2c1ccccc1 (stereo not given)

IC50 (A2780 [2]): 3.24 µM
IC50 [1]: 8.88 µM
SMILES: Cc1ccc2c(c1C)CN(CCCN(C)C)CC2c1ccccc1 (stereo not given)
